From ChEMBL document CHEMBL2412964, “Discovery of novel tetrahydro-pyrazolo [4,3-c] pyridines for the treatment of neuropathic pain: synthesis and neuropharmacology” (Eur J Med Chem, 2013) come the findings set out here.

For series [1], the species on record is Rattus norvegicus. Nature of the series: Neuroprotective activity in Wistar rat chronic constriction injury model assessed as inhibition of nitric oxide production in brain after 2 hrs by Griess method relative to control. It counts as functional. In short, it runs like this: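 Wistar rats of either sex (200-250 g) with chronic constriction of the left sciatic nerve. On day 9 post-injury, compound given i.p. in 30% v/v PEG 400; tissue taken 2 h after dosing. Nitrate reduced to nitrite, nitrite measured colorimetrically with Griess reagent against a standard curve. Results expressed as percentage of vehicle-treated control; n = 4.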
Background: The Griess reaction detects nitrite, a stable product of nitric oxide.

In series [2] the test system is Rattus norvegicus. Description: Antinociceptive activity in Wistar rat partial sciatic nerve ligation model assessed as reversal of spontaneous pain response at 100 mg/kg, ip after 120 mins (reference value: 1.2 +/- 0.1%). It counts as functional. Particulars: route intraperitoneal.
The target in series [3] is Cathepsin S (Homo sapiens) (UniProt P25774). Nature of the series: Inhibition of human recombinant cathepsin S using Z-Val-Val-Arg-AMC as substrate at 50 uM preincubated for 10 mins prior to substrate addition measured after 30 mins by fluorescence spectrophotometric analysis relative to control.
Chain of Cathepsin S (Homo sapiens) (P25774 115-331 limits assumed): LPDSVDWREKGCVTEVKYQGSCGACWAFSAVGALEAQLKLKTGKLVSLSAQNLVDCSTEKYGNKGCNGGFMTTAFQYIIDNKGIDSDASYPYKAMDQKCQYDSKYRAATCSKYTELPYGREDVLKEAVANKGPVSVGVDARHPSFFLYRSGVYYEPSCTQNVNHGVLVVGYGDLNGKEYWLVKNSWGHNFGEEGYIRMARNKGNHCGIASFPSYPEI
The test system of series [4] is Rattus norvegicus. Nature of the series: Antinociceptive activity in Wistar rat chronic constriction injury model assessed as reversal of tactile allodynia at 100 mg/kg, ip after 30 mins (reference value: 3.4 +/- 0.8%). It counts as functional. Particulars: route intraperitoneal.
Series [5] deals with Mus musculus. Description: Anticonvulsant activity in ip dosed Swiss albino mouse assessed as protection against picrotoxin-induced seizure administered 30 mins prior to picrotoxin-challenge measured after 4 hrs. The note with it: read-out: MED. It counts as functional. In short, it runs like this:
(§1)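 Mice, either sex, 20-25 g, given compound i.p. at 30, 100 and 300 mg/kg. Thirty minutes later, picrotoxin 3.15 mg/kg was injected s.c. in 0.01 mL/g body weight. Animals were isolated and watched for 45 min for a threshold convulsion, and protection was scored as its absence. Examined at 0.5 and 4 h. Value reported is the minimum dose active in half or more of the mice (n = 3).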

Series [6] relates to Rattus norvegicus. Description: Antinociceptive activity in ip dosed Wistar rat chronic constriction injury model assessed as reversal of mechanical allodynia after 30 mins. It counts as functional. The note with it: 0.5 h. In short, it runs like this:
(§2)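 Wistar rats (200–250 g) with nerve injury, compounds i.p. in 30% v/v PEG 400; dose–response curves in each sensory test (spontaneous pain and cold allodynia as paw withdrawal duration; tactile allodynia and hyperalgesia as withdrawal threshold). ED50 linearly interpolated between doses just above and below 50% response; time of peak effect recorded.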

In series [7] the target is T1, Cannabinoid receptor 2 (Rattus norvegicus, UniProt Q9QZN9).
T1 sequence (Q9QZN9 whole entry): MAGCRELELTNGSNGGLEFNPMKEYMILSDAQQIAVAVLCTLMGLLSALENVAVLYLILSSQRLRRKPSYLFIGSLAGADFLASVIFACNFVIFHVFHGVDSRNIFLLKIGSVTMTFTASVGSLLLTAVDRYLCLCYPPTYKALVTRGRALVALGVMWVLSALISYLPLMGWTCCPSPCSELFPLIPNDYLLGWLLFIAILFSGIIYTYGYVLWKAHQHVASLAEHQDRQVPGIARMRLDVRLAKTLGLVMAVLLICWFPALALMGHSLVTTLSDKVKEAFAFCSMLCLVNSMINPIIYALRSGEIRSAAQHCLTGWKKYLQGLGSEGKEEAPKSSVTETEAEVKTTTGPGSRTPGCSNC
Description: Displacement of [3H]CP55940 from CB2 receptor in rat spleen homogenate after 90 mins. It counts as tissue-based. In short, it runs like this: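 Rat brain (CB1) or spleen (CB2) membranes, homogenized in tris/NaCl/MgCl2 pH 7.4, competed against 0.5 nM [3H]CP55940 in 50 mM Tris-HCl, 2 mM EDTA, 5 mM MgCl2, 0.2 mg/mL BSA, pH 7.4; 90 min incubation. Nonspecific binding with 1 µM WIN (CB1) or 1 µM SR144528 (CB2); triplicates averaged.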
(In general: Loss of bound radioactivity is the signal in a displacement assay; it reports binding, not function.)

Series [8] deals with Rattus norvegicus. Description: Antinociceptive activity in Wistar rat partial sciatic nerve ligation model assessed as reversal of tactile allodynia at 100 mg/kg, ip after 30 mins (reference value: 7.7 +/- 0.7%). It counts as functional. The note with it: route intraperitoneal.
The test system of series [9] is Mus musculus. Nature of the series: Anticonvulsant activity in ip dosed Swiss albino mouse assessed as protection against picrotoxin-induced seizure administered 30 mins prior to picrotoxin-challenge measured after 0.5 hrs. It counts as functional. The note with it: read-out: MED. In short, it runs like this:
as §1

Series [10] relates to Rattus norvegicus. Description: Antinociceptive activity in Wistar rat partial sciatic nerve ligation model assessed as reversal of mechanical allodynia at 100 mg/kg, ip after 60 mins (reference value: 2.8 +/- 0.3%). The note with it: route intraperitoneal. It counts as functional.
Series [11] relates to Rattus norvegicus. Nature of the series: Antinociceptive activity in Wistar rat chronic constriction injury model assessed as reversal of cold allodynia at 100 mg/kg, ip after 60 mins (reference value: 6.3 +/- 1.9%). It counts as functional. Particulars: route intraperitoneal.
Series [12] relates to Rattus norvegicus. Nature of the series: Antinociceptive activity in ip dosed Wistar rat partial sciatic nerve ligation model assessed as reversal of tactile allodynia after 60 mins. It counts as functional. Particulars: 1 h. In short, it runs like this: as §2
Series [13] deals with Rattus norvegicus. Description: Antinociceptive activity in ip dosed Wistar rat partial sciatic nerve ligation model assessed as reversal of cold allodynia after 30 mins. It counts as functional. The note with it: 0.5 h. In short, it runs like this:
as §2

Series [14] deals with Rattus norvegicus. Nature of the series: Antinociceptive activity in Wistar rat partial sciatic nerve ligation model assessed as reversal of cold allodynia at 100 mg/kg, ip after 60 mins (reference value: 2.5 +/- 0.3%). The note with it: route intraperitoneal. It counts as functional.
The subject of series [15] is Rattus norvegicus. Description: Antinociceptive activity in ip dosed Wistar rat chronic constriction injury model assessed as reversal of tactile allodynia after 30 mins. The note with it: 0.5 h. It counts as functional. The procedure, abridged:
as §2

In series [16] the test system is Rattus norvegicus. Nature of the series: Antinociceptive activity in Wistar rat partial sciatic nerve ligation model assessed as reversal of tactile allodynia at 100 mg/kg, ip after 60 mins (reference value: 12.5 +/- 1.2%). It counts as functional. Particulars: route intraperitoneal.
Series [17] deals with Rattus norvegicus. Nature of the series: Antinociceptive activity in Wistar rat partial sciatic nerve ligation model assessed as reversal of tactile allodynia at 100 mg/kg, ip after 120 mins relative to control. Particulars: route intraperitoneal. It counts as functional.
The test system of series [18] is Rattus norvegicus. Nature of the series: Antinociceptive activity in ip dosed Wistar rat chronic constriction injury model assessed as reversal of cold allodynia after 30 mins. It counts as functional. The note with it: 0.5 h. In short, it runs like this: as §2
Series [19] relates to Mus musculus. Nature of the series: Neurotoxicity in Swiss albino mouse assessed as minimal motor impairment at 300 mg/kg after 0.5 hrs by rotarod test. It counts as toxicity, organism-based. Set-up: dose 300 mg/kg. The note with it: in vivo. In short, it runs like this:
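Swiss albino mice of either sex, 20-25 g, dosed at 30, 100 and 300 mg/kg, three per group. Minimal motor impairment scored by rotarod at 0.5 and 4.0 h after dosing. Reported value is the lowest dose giving impairment in half or more of the mice.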
Background: Falling from the rotarod earlier than controls is read as motor impairment.

The subject of series [20] is Mus musculus. Description: Antinociceptive activity in Swiss albino mouse assessed as inhibition of formalin-induced flinching at 100 mg/kg administered 30 mins prior to test measured up to 5 mins relative to control. It counts as functional.
Series [21] concerns Rattus norvegicus. Nature of the series: Antinociceptive activity in ip dosed Wistar rat chronic constriction injury model assessed as reversal of spontaneous pain response after 30 mins. It counts as functional. Particulars: 0.5 h. The procedure, abridged: as §2
The test system of series [22] is Rattus norvegicus. Description: Antinociceptive activity in ip dosed Wistar rat chronic constriction injury model assessed as reversal of cold allodynia after 60 mins. It counts as functional. Particulars: 1 h. In short, it runs like this: as §2
The subject of series [23] is Rattus norvegicus. Description: Antinociceptive activity in ip dosed Wistar rat chronic constriction injury model assessed as reversal of mechanical allodynia after 60 mins. It counts as functional. The note with it: 1 h. The procedure, abridged: as §2
Series [24] deals with Rattus norvegicus. Description: Antinociceptive activity in ip dosed Wistar rat partial sciatic nerve ligation model assessed as reversal of cold allodynia after 60 mins. It counts as functional. Particulars: 1 h. The procedure, abridged: as §2
Series [25] relates to Rattus norvegicus. Description: Antinociceptive activity in ip dosed Wistar rat partial sciatic nerve ligation model assessed as reversal of tactile allodynia after 30 mins. It counts as functional. Particulars: 0.5 h. In short, it runs like this: as §2
Series [26] concerns Rattus norvegicus. Description: Antinociceptive activity in ip dosed Wistar rat chronic constriction injury model assessed as reversal of spontaneous pain response after 60 mins. It counts as functional. The note with it: 1 h. In short, it runs like this: as §2
The subject of series [27] is Mus musculus. Description: Anticonvulsant activity in Swiss albino mouse assessed as protection against picrotoxin-induced seizure at 300 mg/kg, ip administered 30 mins prior to picrotoxin-challenge measured after 4 hrs. It counts as functional, organism-based. Details: dose 300 mg/kg. The procedure, abridged:
as §1

Broadly, the inhibition is the drop in the measured response relative to a control, in per cent. What is called ED50 is the dose at which the effect has come halfway, by size or by number of responders. As a reminder, the IC50 is the concentration at which inhibition is half-maximal. High values mean a need for much substance, low ones inhibition by little substance. The term inhibition in vivo denotes how much of the control response was suppressed.

Activity calls are given as the source filed them.

Turning to `CCN1CCc2c(c(C(C)(C)C)nn2C(=O)Nc2ccc(Br)cc2)C1`, the “inhibition (INH)” value in [1] was 16.4%. Further, the Activity in series [2] was 43.1%; in series [4] it was 66.7%; in series [8], 61.6%; in series [10], 53.6%; in [11], 65%; in series [14], 50.6%. The Activity in [16] was 44.9%; in series [17], 44.9%; in series [19], “Non-toxic”. The inhibition in [3] was found to be 39.9%. The minimal effective dose in series [5] and in [9] was 100 mg/kg in each case. Moreover, the ED50 in [6] was determined as 37.3 mg/kg; in [12] it was 37.5 mg/kg; in series [13] it was 68 mg/kg; in [15] it was 23.8 mg/kg; in series [18], 41.4 mg/kg; in series [21], 27.3 mg/kg. Further, in series [7], the half-inhibitory concentration (IC50) was over 1000 nM. The inhibition in vivo at 100 mg/kg in series [20] turned out to be 0%.

`CCN1CCc2c(c(C(C)(C)C)nn2C(=O)Nc2c(C)cccc2C)C1`: the “inhibition (INH)” value in [1] was found to be 15.3%. Besides, the Activity in series [2] turned out to be 57.8%; in [4], 90.1%; in [8], 89.4%; in series [10], 57.7%; in series [11] it was 61.2%; in [14], 56%. The Activity in series [16] is reported as 61.6%; in [17], 46.6%; in series [19], “Non-toxic”. Further, the ED50 in [22] worked out at 37.4 mg/kg; in series [23] it was 38.3 mg/kg; in [24] it was 65.8 mg/kg; in series [25] it was 24.9 mg/kg; in series [26] it was 10.4 mg/kg; in series [15], 21.7 mg/kg. Moreover, the inhibition in series [3] is 34.1%. In addition, the minimal effective dose in [5] and in series [9] was 100 mg/kg in each case. The compound further gave an IC50 in series [7] of over 1000 nM. For the same compound, the inhibition in vivo at 100 mg/kg in series [20] came to 15.7%.

Turning to `CCN1CCc2c(c(C(C)(C)C)nn2C(=O)Nc2ccc(C)cc2C)C1`, the “inhibition (INH)” value in series [1] came out at 12.5%. Moreover, the Activity is recorded as 64.2% in series [2]; 69.7% in series [4]; 61.6% in series [8]; 56.3% in series [10]; 50.4% in series [11]; 52.7% in series [14]. Besides, the Activity in series [16] was 50.4%; in series [17] it was 88.4%; in series [19], “Non-toxic”. Further, the ED50 in [22] was 29.8 mg/kg; in [23], 25.7 mg/kg; in series [24] it was 44.4 mg/kg; in series [26], 15.5 mg/kg. For the same compound, the inhibition in series [3] is 12.1%. Further, the IC50 in series [7] was over 1000 nM. In addition, in [9], the minimal effective dose was determined as 300 mg/kg. Further, in series [27], the result was inactive. The inhibition in vivo at 100 mg/kg in series [20] came to 15.7%.
